{"source": "ChEMBL document CHEMBL5244249", "about": "“Discovery of tofacitinib derivatives as orally active antitumor agents based on the scaffold hybridization strategy” (Eur J Med Chem, 2020)", "key": {"[1]": {"system": "BGC-823", "assay": "Antiproliferative activity against human BGC-823 cells assessed as inhibition of cell growth incubated for 72 hrs by MTT assay", "assay_type": "functional, cell-based", "settings": "BGC-823, 72 h", "procedure,_shortened": "(§1)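 Antiproliferative screen in gastric cancer lines MGC-803, HGC-27 and BGC-823 by MTT assay; IC50 reported as mean ± SD.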"}, "[2]": {"system": "MGC-803", "assay": "Induction of apoptosis in human MGC-803 cells assessed as late apoptotic cells at 5 uM incubated for 24 hrs by Annexin V-FITC/PI staining based flow cytometric analysis (reference value: 3.8 %)", "assay_type": "functional"}, "[3]": {"system": "MGC-803", "assay": "Induction of apoptosis in human MGC-803 cells assessed as early apoptotic cells at 7.5 uM incubated for 48 hrs by Annexin V-FITC/PI staining based flow cytometric analysis (reference value: 2.5 %)", "assay_type": "functional"}, "[4]": {"system": "MGC-803", "assay": "Antitumor activity against human MGC-803 cells xenografted in SCID mouse assessed as decrease in average tumor volume at 12.5 to 25 mg/kg, IG administered for 21 days", "assay_type": "functional, organism-based", "settings": "dose 12.5-25 mg/kg, time 21.0 day", "procedure,_shortened": "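MGC-803 cells implanted subcutaneously on the right side of SCID mice; dosed at 12.5 or 25 mg/kg in 0.5% CMC-Na (vehicle control) for 21 days. Body weight and tumor size recorded periodically; tumors excised and weighed at end. Means ± SD.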"}, "[5]": {"assay": "Selectivity index, ratio of IC50 for cytotoxicity against human GES1 cells to IC50 for antiproliferative activity against human MGC-803 cells", "assay_type": "toxicity, cell-based", "settings": "GES1 cells and MGC-803 cells, read-out: Ratio IC50"}, "[6]": {"system": "MGC-803", "assay": "Induction of apoptosis in human MGC-803 cells assessed as viable cells at 5 uM incubated for 48 hrs by Annexin V-FITC/PI staining based flow cytometric analysis (reference value: 96.7 %)", "assay_type": "functional", "settings": "read-out: Activity"}, "[7]": {"system": "MGC-803", "assay": "Induction of mitochondrial dysfunction in human MGC-803 cells assessed as downregulation of procaspase-3 expression at 5 to 10 uM incubated for 24 hrs by Western blot analysis", "assay_type": "functional, cell-based", "settings": "dose 5-10 µM", "procedure,_shortened": "(§2)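 Western blot of caspase 9, 3, 7, PARP and γH2A.X in MGC-803 lysates after 24 h exposure to 5, 7.5 or 10 μM; band quantitation; mean ± SD from three independent experiments.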"}, "[8]": {"assay": "Activation of MAPK pathway in human MGC-803 cells assessed as change in phosphorylated Erk1/2 expression at 5 to 10 uM incubated for 24 hrs by Western blot analysis", "assay_type": "cell-based", "settings": "dose 5-10 µM"}, "[9]": {"system": "MGC-803", "assay": "Induction of mitochondrial dysfunction in human MGC-803 cells assessed as upregulation of cleaved caspase-7 expression at 5 to 10 uM incubated for 24 hrs by Western blot analysis", "assay_type": "functional, cell-based", "settings": "dose 5-10 µM", "procedure,_shortened": "as §2"}, "[10]": {"assay": "Toxicity in SCID mouse xenografted with human MGC-803 cells assessed as effect on liver at 12.5 to 25 mg/kg, IG administered for 21 days by H&E staining based histopathological analysis", "assay_type": "organism-based", "settings": "in vivo, po, 504 h, dose 12.5-25 mg/kg, time 21 day", "procedure,_shortened": "(§3)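 SCID mice bearing subcutaneous MGC-803 xenografts (right side) dosed with 12.5 or 25 mg/kg over 21 days, 0.5% CMC-Na vehicle as control; body weight and tumor size monitored periodically; major organs examined histopathologically at end; means ± SD.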"}, "[11]": {"system": "MGC-803", "assay": "Induction of apoptosis in human MGC-803 cells assessed as cell rounding up at 5 to 10 uM incubated for 24 hrs by Hoechst 33342 staining based fluorescence microscopic analysis", "assay_type": "functional", "settings": "dose 5-10 µM", "procedure,_shortened": "(§4)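 MGC-803 cells exposed to 0, 5, 7.5 or 10 μM; cell morphology imaged and nuclear morphology examined by staining. Mean ± SD, three independent experiments.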"}, "[12]": {"system": "MGC-803", "assay": "Induction of mitochondrial dysfunction in human MGC-803 cells assessed as increase in green fluorescence intensity at 5 uM incubated for 24 hrs by JC-1 staining based fluorescence microscopic analysis (reference value: 9.9%)", "assay_type": "functional"}, "[13]": {"system": "MGC-803", "assay": "Induction of apoptosis in human MGC-803 cells assessed as viable cells at 7.5 uM incubated for 24 hrs by Annexin V-FITC/PI staining based flow cytometric analysis (reference value: 90.3 %)", "assay_type": "functional", "settings": "read-out: Activity"}, "[14]": {"system": "MGC-803", "assay": "Induction of apoptosis in human MGC-803 cells assessed as viable cells at 10 uM incubated for 48 hrs by Annexin V-FITC/PI staining based flow cytometric analysis (reference value: 96.7 %)", "assay_type": "functional", "settings": "read-out: Activity"}, "[15]": {"system": "MGC-803", "assay": "Inhibition of colony formation in human MGC-803 cells at 1 uM incubated for 9 days by crystal violet staining based analysis relative to control", "assay_type": "functional", "settings": "MGC-803, 216 h, time 9 day", "procedure,_shortened": "(§5)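 Clonogenic assay: MGC-803 cells grown 9 days with 0, 1, 2 or 3 μM; colonies counted and inhibition rate calculated against untreated control; mean ± SD of three independent experiments.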"}, "[16]": {"system": "MGC-803", "assay": "Antiproliferative activity against human MGC-803 cells assessed as inhibition of cell growth incubated for 72 hrs by MTT assay", "assay_type": "functional, cell-based", "settings": "MGC-803, 72 h", "procedure,_shortened": "as §1"}, "[17]": {"assay": "Activation of MAPK pathway in human MGC-803 cells assessed as increase in phosphorylated JNK expression at 5 to 10 uM incubated for 24 hrs by Western blot analysis", "assay_type": "cell-based", "settings": "filed as activator, dose 5-10 µM"}, "[18]": {"system": "MGC-803", "assay": "Induction of apoptosis in human MGC-803 cells assessed as early apoptotic cells at 10 uM incubated for 24 hrs by Annexin V-FITC/PI staining based flow cytometric analysis (reference value: 3.9 %)", "assay_type": "functional"}, "[19]": {"assay": "Toxicity in SCID mouse xenografted with human MGC-803 cells assessed as effect on lung at 12.5 to 25 mg/kg, IG administered for 21 days by H&E staining based histopathological analysis", "assay_type": "organism-based", "settings": "in vivo, po, 504 h, dose 12.5-25 mg/kg, time 21 day", "procedure,_shortened": "as §3"}, "[20]": {"system": "MGC-803", "assay": "Induction of apoptosis in human MGC-803 cells assessed as necrotic cells at 7.5 uM incubated for 48 hrs by Annexin V-FITC/PI staining based flow cytometric analysis (reference value: 0.3 %)", "assay_type": "functional"}, "[21]": {"system": "MGC-803", "assay": "Induction of apoptosis in human MGC-803 cells assessed as late apoptotic cells at 10 uM incubated for 48 hrs by Annexin V-FITC/PI staining based flow cytometric analysis (reference value: 0.5 %)", "assay_type": "functional"}, "[22]": {"system": "MGC-803", "assay": "Induction of apoptosis in human MGC-803 cells assessed as necrotic cells at 5 uM incubated for 24 hrs by Annexin V-FITC/PI staining based flow cytometric analysis (reference value: 2.0 %)", "assay_type": "functional"}, "[23]": {"system": "MGC-803", "assay": "Induction of apoptosis in human MGC-803 cells assessed as cell debris at 5 to 10 uM incubated for 24 hrs by Hoechst 33342 staining based fluorescence microscopic analysis", "assay_type": "functional", "settings": "dose 5-10 µM", "procedure,_shortened": "as §4"}, "[24]": {"system": "MGC-803", "assay": "Induction of apoptosis in human MGC-803 cells assessed as nuclear fragmentation at 5 to 10 uM incubated for 24 hrs by Hoechst 33342 staining based fluorescence microscopic analysis", "assay_type": "functional, cell-based", "settings": "dose 5-10 µM", "procedure,_shortened": "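MGC-803 cells treated at 0, 5, 7.5 and 10 μM; cell morphology and nuclear morphology (fragmentation, condensation) examined by staining and imaging; three independent experiments, mean ± SD.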"}, "[25]": {"system": "MGC-803", "assay": "Inhibition of colony formation in human MGC-803 cells at 2 uM incubated for 9 days by crystal violet staining based analysis relative to control", "assay_type": "functional", "settings": "MGC-803, 216 h, time 9 day", "procedure,_shortened": "as §5"}, "[26]": {"system": "MGC-803", "assay": "Induction of mitochondrial dysfunction in human MGC-803 cells assessed as increase in green fluorescence intensity at 10 uM incubated for 24 hrs by JC-1 staining based fluorescence microscopic analysis (reference value: 9.9%)", "assay_type": "functional"}, "[27]": {"system": "MGC-803", "assay": "Cell cycle arrest in human MGC-803 cells assessed as S phase cells at 10 uM incubated for 24 hrs by RNase/PI staining based flow cytometric analysis (reference value: 27.1%)", "assay_type": "functional"}}, "note": "The source made the active and inactive calls. No cut-off for these calls is given here."}
{"compound": "Cc1cc(N2CC[C@@H](C)[C@@H](N(C)c3ncnc4[nH]ccc34)C2)n2nc(SCc3ccc(C(F)(F)F)cc3)nc2n1", "values": [{"measurement": "IC50", "setting": "[1]", "value": 23.3, "unit": "µM"}, {"measurement": "Activity", "setting": "[2]", "value": 8.8, "unit": "%"}, {"measurement": "Activity", "setting": "[3]", "value": 8.8, "unit": "%"}, {"measurement": "Activity", "setting": "[4]", "value": "Active"}, {"measurement": "selectivity ratio", "setting": "[5]", "value": 6.5}, {"measurement": "viability at 5 µM", "setting": "[6]", "value": 73.4, "unit": "%"}, {"measurement": "Activity", "setting": "[7]", "value": "Active"}, {"measurement": "Activity", "setting": "[8]", "value": "inactive"}, {"measurement": "Activity", "setting": "[9]", "value": "Active"}, {"measurement": "Activity", "setting": "[10]", "value": "Non-Toxic"}, {"measurement": "Activity", "setting": "[11]", "value": "Active"}, {"measurement": "Activity", "setting": "[12]", "value": 27.7, "unit": "%"}, {"measurement": "viability at 7.5 µM", "setting": "[13]", "value": 69.2, "unit": "%"}, {"measurement": "viability at 10 µM", "setting": "[14]", "value": 17, "unit": "%"}, {"measurement": "inhibition at 1 µM", "setting": "[15]", "value": 31, "unit": "%"}, {"measurement": "IC50", "setting": "[16]", "value": 2.68, "unit": "µM"}, {"measurement": "Activity", "setting": "[17]", "value": "Active"}, {"measurement": "Activity", "setting": "[18]", "value": 12.7, "unit": "%"}, {"measurement": "Activity", "setting": "[19]", "value": "Non-Toxic"}, {"measurement": "Activity", "setting": "[20]", "value": 1.6, "unit": "%"}, {"measurement": "Activity", "setting": "[21]", "value": 77.2, "unit": "%"}, {"measurement": "Activity", "setting": "[22]", "value": 4, "unit": "%"}, {"measurement": "Activity", "setting": "[23]", "value": "Active"}, {"measurement": "Activity", "setting": "[24]", "value": "Active"}, {"measurement": "inhibition at 2 µM", "setting": "[25]", "value": 54, "unit": "%"}, {"measurement": "Activity", "setting": "[26]", "value": 49.1, "unit": "%"}, {"measurement": "Activity", "setting": "[27]", "value": 28.14, "unit": "%"}]}
